# Several values for one entry are separate records, joined by “and”; a condition that tells them apart may be missing. Equal values may be shown once.
# Assays:
# CBP/p300 HAT activity = settings: cited from earlier work
# [1] = system: primary murine MLL-AF9+ leukemic blasts; assay: clonogenic re-plating assay in methylcellulose; format: cell-based, mouse
# Summary of the method: (§1)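 Methylcellulose colony formation with serial re-plating, using either MLL-CBP immortalized murine bone marrow progenitors or MLL-AF9 leukemic blasts treated with test compound. Colonies are expressed as mean percentage of vehicle-treated ±SD, n=2; ANOVA with Dunnett multiple comparison.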
# KASUMI-1 cells [2] = assay: cell cycle analysis by flow cytometry; format: cell-based, human; settings: day 2 and 3, more pronounced at day 6
# CBP bromodomain [3] = target: T1, CBP bromodomain (Homo sapiens, UniProt Q92793); assay: temperature shift assay; format: binding
# T1 sequence (Q92793 1085-1192 limits assumed): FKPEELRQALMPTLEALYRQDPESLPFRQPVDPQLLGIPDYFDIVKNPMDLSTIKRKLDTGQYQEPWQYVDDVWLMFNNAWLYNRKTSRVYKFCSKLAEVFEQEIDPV
# [4] = system: bromodomains of the BET family members; assay: BLI selectivity screen, panel of 42 bromodomains; format: binding; settings: only BET family identified among 42 bromodomains
# SEM cells = assay: clonogenic growth in methylcellulose; format: cell-based, human; settings: dose dependent
# Summary of the method: (§2)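 Human leukemic cell lines were plated in methylcellulose with different doses of test compound, and colony growth was scored. Counts are mean percentage of vehicle-treated ±SD, n=3; ANOVA with Dunnett multiple comparison.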
# [5] = system: 41 other members of the human bromodomain family; assay: temperature shift assay, selectivity panel; format: binding; settings: 41 other bromodomains
# [6] = system: 12 stimulated primary human co-cultured cell types; assay: BioMAP panel of stimulated primary co-cultured cell types; format: cell-based
# Summary of the method: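 BioMAP profiling in four human haematopoietic co-culture systems, each treated with test compound: Sag and LPS (peripheral blood mononuclear cells with venular endothelial cells), BT (B cells with peripheral blood mononuclear cells), and IMphg (venular endothelial cells with M1 macrophages). Marker protein read-outs were monitored.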
# MOLM13 cells = assay: WST1 proliferation/survival assay, combination; format: cell-based, human; settings: combination with doxorubicin
# BRD4(1) = BRD4(1) (Homo sapiens, UniProt O60885); assay: isothermal titration calorimetry; format: binding
# p300 = p300 (Homo sapiens, UniProt Q09472); assay: ChIP-PCR of p300 occupancy at TNFSF13B and ID2; format: cell-based; settings: KASUMI-1, 3 µM
# p300, sequence (Q09472 whole entry): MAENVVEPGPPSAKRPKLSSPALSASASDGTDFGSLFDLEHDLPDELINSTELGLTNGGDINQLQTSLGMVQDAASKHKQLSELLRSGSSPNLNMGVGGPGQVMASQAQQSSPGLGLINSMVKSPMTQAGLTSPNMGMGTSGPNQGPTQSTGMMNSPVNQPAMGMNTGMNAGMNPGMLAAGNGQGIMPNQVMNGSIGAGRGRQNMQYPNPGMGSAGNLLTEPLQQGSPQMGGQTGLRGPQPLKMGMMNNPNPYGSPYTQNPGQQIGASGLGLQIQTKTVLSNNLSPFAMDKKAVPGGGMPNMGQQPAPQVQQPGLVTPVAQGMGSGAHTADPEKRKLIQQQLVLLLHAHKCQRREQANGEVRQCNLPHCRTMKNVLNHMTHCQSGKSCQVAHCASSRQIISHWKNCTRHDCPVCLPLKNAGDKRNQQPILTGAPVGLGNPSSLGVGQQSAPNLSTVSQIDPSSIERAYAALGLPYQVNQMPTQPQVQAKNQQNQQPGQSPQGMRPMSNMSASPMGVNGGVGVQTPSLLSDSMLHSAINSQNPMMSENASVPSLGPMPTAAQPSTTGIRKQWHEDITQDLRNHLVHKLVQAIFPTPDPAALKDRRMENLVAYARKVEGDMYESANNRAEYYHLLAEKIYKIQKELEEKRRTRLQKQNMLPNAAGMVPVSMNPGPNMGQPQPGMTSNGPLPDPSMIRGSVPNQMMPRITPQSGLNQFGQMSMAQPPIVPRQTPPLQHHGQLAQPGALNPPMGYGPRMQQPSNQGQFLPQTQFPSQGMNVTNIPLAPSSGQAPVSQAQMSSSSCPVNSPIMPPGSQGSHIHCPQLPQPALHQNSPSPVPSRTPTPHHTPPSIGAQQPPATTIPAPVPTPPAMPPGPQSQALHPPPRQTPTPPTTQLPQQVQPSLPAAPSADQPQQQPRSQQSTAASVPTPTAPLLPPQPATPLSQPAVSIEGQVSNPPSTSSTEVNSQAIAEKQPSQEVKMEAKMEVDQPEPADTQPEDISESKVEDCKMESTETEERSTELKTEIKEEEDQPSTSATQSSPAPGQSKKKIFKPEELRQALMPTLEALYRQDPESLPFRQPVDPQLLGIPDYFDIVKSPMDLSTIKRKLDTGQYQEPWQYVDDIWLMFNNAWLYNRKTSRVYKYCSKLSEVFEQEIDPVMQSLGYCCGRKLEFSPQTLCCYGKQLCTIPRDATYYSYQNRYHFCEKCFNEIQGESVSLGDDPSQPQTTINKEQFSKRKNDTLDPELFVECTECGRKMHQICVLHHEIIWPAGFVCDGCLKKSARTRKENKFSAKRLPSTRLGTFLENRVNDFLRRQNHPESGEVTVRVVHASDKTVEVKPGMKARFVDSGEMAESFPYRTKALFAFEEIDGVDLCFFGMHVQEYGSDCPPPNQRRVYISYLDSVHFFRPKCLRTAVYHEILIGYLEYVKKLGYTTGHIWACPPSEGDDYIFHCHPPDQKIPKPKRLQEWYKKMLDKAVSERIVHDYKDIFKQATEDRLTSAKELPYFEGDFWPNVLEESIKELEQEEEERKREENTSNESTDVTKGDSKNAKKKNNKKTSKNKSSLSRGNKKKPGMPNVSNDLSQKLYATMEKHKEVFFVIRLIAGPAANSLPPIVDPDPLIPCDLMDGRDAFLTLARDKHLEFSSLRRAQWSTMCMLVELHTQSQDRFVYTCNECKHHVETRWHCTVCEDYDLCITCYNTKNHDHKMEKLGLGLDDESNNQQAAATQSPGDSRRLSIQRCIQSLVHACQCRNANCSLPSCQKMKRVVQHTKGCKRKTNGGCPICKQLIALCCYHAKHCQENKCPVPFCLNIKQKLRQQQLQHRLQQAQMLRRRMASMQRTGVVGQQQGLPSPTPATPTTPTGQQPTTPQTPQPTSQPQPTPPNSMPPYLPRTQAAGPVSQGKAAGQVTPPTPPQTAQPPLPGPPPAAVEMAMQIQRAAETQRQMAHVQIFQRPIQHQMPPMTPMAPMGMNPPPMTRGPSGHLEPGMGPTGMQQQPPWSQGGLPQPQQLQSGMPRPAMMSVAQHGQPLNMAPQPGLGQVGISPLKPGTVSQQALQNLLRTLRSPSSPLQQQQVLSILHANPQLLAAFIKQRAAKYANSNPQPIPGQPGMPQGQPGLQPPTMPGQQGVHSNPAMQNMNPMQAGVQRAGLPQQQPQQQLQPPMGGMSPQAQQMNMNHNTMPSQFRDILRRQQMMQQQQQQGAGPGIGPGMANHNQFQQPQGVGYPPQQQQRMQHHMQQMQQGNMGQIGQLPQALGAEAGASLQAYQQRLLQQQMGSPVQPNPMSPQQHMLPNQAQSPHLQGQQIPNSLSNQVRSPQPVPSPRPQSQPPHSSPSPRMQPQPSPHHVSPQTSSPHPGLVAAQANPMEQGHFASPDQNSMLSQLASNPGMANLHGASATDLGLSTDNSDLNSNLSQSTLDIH
# BRD4(2) [7] = target: T2, BRD4(2) (Homo sapiens, UniProt O60885); assay: temperature shift assay; format: binding; settings: second bromodomain of BRD4
# full-length GFP-BRD4 = full-length GFP-BRD4 (Homo sapiens, UniProt O60885); assay: NanoBRET, full-length BRD4; format: cell-based
# [8] = system: MLL-CBP immortalized murine bone marrow cells; assay: clonogenic growth and replating in methylcellulose; format: cell-based, mouse; settings: more apparent upon re-plating
# Summary of the method: as §1
# [9] = system: peripheral CD34+ cells from healthy donors; assay: clonogenic growth of primary cells in methylcellulose; format: cell-based, human; settings: three healthy donors
# Summary of the method: (§3)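 Primary human cells were grown in methylcellulose with test compound: CD34+ cells from healthy donors (n=3) or AML patient blasts (n=5). Colonies and cell numbers are expressed as mean percentage of vehicle-treated ±SD; ANOVA with Dunnett. Morphology was assessed by Giemsa-Wright stain after DMSO or 5 µM treatment.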
# α1A = α1A (Homo sapiens, UniProt P35348); settings: both stereoisomers; low µM region
# CBP bromodomain [10] = target: T1, CBP bromodomain; format: binding; settings: read-out: dissociation constant (KD); ITC, in solution
# CBP = CBP (Homo sapiens, UniProt Q92793); settings: BLI
# CBP, sequence (Q92793 1085-1192 limits assumed): as the sequence (Q92793 1085-1192 limits assumed) above
# isolated CBP bromodomain = isolated CBP bromodomain (Homo sapiens, UniProt Q92793); assay: NanoBRET, NanoLuc CBP bromodomain / Halo-tagged Histone H3.3; format: cell-based; settings: read-out: cellular IC50, construct containing the bromodomain only
# isolated CBP bromodomain, sequence (Q92793 1085-1192 limits assumed): as above
# MLL-AF9+ AML cells [11] = assay: transplantation of pre-treated MLL-AF9+ AML cells into secondary recipients; format: in vivo, mice; settings: cells pre-treated 5 µM 3 days; 5-50 x 10^3 cells transplanted
# Summary of the method: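 Leukemic blasts were taken from mice that developed AML after transplantation of bone marrow retrovirally expressing MLL-AF9. Blasts were treated ex vivo with 5 µM test compound or DMSO for 3 days. Limiting doses (50 000, 10 000, 5 000, 500 cells) went into irradiated syngeneic secondary recipients, n=4/5 per group. Disease-free survival was compared by log-rank (Mantel-Cox) test.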
# BRD4(2) [12] = target: T2, BRD4(2); assay: isothermal titration calorimetry; format: binding
# p300 bromodomain = p300 bromodomain (Homo sapiens, UniProt Q09472); assay: isothermal titration calorimetry; format: binding; settings: read-out: dissociation constant (KD); ITC, in solution
# p300 bromodomain, sequence (Q09472 1049-1156 limits assumed): as the sequence (Q92793 1085-1192 limits assumed) above, with N47S, V73I, F93Y, A98S counted along it
# full-length CBP [13] = target: T3, full-length CBP (Homo sapiens, UniProt Q92793); format: cell-based; settings: NanoBRET dose response
# T3 sequence (Q92793 whole entry): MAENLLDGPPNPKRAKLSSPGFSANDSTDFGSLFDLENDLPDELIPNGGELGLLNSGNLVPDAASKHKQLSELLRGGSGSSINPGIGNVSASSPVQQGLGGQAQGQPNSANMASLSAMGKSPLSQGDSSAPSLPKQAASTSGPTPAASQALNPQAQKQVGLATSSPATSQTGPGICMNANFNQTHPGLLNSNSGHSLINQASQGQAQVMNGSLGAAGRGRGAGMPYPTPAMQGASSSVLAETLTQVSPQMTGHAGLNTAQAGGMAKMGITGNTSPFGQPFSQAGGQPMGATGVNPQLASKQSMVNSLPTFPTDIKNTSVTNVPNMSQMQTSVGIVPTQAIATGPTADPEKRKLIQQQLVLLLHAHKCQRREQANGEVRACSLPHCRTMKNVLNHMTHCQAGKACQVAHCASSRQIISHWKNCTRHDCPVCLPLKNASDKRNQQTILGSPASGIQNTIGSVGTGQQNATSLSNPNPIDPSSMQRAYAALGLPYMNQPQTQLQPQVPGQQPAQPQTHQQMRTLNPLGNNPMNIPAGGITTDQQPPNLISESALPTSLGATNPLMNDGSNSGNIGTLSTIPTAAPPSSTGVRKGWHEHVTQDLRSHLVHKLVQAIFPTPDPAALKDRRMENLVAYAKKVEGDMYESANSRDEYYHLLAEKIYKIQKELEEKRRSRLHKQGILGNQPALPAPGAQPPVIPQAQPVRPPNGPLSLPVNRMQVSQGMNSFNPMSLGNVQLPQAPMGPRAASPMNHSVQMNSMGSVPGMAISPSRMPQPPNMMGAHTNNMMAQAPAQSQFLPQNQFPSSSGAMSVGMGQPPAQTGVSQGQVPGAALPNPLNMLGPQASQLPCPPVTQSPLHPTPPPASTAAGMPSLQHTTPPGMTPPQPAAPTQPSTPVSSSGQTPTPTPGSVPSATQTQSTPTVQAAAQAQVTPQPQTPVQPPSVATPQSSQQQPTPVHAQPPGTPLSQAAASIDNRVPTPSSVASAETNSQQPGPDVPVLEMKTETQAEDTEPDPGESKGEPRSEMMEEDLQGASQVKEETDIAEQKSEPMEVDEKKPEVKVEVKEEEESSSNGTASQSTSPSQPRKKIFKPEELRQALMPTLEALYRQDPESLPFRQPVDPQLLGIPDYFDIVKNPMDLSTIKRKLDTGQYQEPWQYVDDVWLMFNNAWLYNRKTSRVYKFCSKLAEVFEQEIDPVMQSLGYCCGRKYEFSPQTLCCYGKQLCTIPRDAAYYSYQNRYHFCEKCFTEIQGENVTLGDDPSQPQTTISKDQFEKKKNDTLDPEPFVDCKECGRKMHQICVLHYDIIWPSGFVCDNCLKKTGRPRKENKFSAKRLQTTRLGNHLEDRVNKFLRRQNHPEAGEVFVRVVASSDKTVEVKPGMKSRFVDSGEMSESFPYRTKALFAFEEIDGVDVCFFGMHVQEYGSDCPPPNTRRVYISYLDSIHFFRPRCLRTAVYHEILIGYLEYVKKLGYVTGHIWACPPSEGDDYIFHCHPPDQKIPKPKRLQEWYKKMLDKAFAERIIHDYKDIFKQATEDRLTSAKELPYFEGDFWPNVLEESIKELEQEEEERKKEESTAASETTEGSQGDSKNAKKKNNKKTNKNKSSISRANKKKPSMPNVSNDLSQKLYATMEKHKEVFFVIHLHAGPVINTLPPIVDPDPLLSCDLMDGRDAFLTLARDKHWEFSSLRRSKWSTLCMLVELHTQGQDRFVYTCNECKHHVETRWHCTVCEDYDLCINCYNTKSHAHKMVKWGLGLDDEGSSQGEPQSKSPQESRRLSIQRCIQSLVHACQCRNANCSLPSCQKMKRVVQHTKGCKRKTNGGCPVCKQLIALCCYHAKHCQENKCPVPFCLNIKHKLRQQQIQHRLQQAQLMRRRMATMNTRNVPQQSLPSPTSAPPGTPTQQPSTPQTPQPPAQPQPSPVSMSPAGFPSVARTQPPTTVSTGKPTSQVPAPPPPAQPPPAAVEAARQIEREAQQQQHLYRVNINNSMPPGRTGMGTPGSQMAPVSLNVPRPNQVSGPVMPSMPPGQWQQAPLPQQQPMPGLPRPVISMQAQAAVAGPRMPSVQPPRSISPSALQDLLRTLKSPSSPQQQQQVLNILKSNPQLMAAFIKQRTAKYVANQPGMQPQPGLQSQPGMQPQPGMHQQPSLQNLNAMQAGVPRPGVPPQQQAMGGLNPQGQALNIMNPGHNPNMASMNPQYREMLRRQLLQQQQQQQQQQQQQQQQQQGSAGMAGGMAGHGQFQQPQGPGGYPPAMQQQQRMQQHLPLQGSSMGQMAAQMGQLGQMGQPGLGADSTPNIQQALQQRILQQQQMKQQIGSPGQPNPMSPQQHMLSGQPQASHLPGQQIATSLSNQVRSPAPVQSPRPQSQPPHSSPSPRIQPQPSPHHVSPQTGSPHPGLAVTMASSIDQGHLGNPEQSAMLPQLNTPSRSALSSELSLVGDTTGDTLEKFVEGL
# [14] = system: 12 human cell lines that form visible colonies in methylcellulose; assay: clonogenic growth in methylcellulose, human leukemic cell line panel; format: cell-based; settings: all 12 colony-forming human leukemic lines
# [15] = system: KASUMI-1, MOLM13 and SEM cells; assay: WST1 proliferation/survival assay, single agents and combinations; format: cell-based, human; settings: for activity alone in WST1 assay: single agent, different for each cell line
# [16] = system: MLL-AF9 expressing blasts; assay: extreme limiting dilution analysis; format: cell-based, mouse; settings: 5µM for 3 days; vehicle 1/2.3
# Summary of the method: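 MLL-AF9 leukemic blasts from diseased mice were exposed ex vivo to 5 µM test compound or DMSO for 3 days, then plated at limiting dilution (highest dose 10 cells). A limiting dilution model fitted on a log-fraction plot gave stem cell frequency with 95% confidence intervals. Groups were compared by an overall chi-square test.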
# 5HT1 = settings: both stereoisomers; low µM region
# [17] = system: primary blast cells from AML patients; assay: clonogenic growth of primary cells in methylcellulose; format: cell-based, human; settings: five AML patients
# Summary of the method: as §3
# [18] = system: primary murine MLL-AF9+ leukemic blasts; assay: WST1 cytotoxicity assay; format: cell-based, mouse
# Summary of the method: (§4)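 WST1 cytotoxicity assay. Cells were murine bone marrow cells immortalized by retroviral MLL-CBP expression, or MLL-AF9 leukemic blasts isolated from mice transplanted with bone marrow retrovirally expressing that oncogene. Signal was expressed as mean percentage of vehicle-treated cells ±SD, n=4; ANOVA with Dunnett multiple comparison.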
# CBP bromodomain [19] = target: T1, CBP bromodomain; settings: read-out: IC50 displacing H3K56ac from the CBP binding site; AlphaScreen, H3K56ac peptide
# pharmacokinetic study = format: in vivo; settings: mice
# KASUMI-1 cells [20] = assay: apoptosis, 7-AAD/AnnexinV staining; format: cell-based, human; settings: prolonged exposure, day 5, liquid culture
# MLL-AF9+ AML cells [21] = assay: cell surface marker expression after liquid culture exposure; format: cell-based, mouse; settings: 5 µM, 3 days
# MOLM13 = assay: clonogenic growth in methylcellulose; format: cell-based, human; settings: dose dependent
# Summary of the method: as §2
# KASUMI-1 = assay: clonogenic growth in methylcellulose; format: cell-based, human; settings: dose dependent
# Summary of the method: as §2
# full-length CBP [22] = target: T3, full-length CBP; format: cell-based; settings: GFP-tagged full-length CBP
# [23] = system: MLL-CBP immortalized murine bone marrow cells; assay: WST1 cytotoxicity assay; format: cell-based, mouse; settings: significant cytotoxicity only at high concentrations and prolonged exposure
# Summary of the method: as §4
# H3K56ac peptide = assay: ITC
compound,measurement,setting,value
CC1=NN(c2ccc(C(=O)O)cc2)C(=O)/C1=C\c1ccc(-c2cc(C)c(C)cc2[N+](=O)[O-])o1 [C646],HAT inhibitory activity,CBP/p300 HAT activity,low µM activity
CCC(=O)N1CCOc2c(cc(-c3ccc(OC)c(OC)c3)cc2OC[C@H]2CCCN(C)C2)C1 [I-CBP112],self-renewal in clonogenic re-plating,[1],significantly impaired
same,cell cycle effect,KASUMI-1 cells [2],prominent G1 arrest
same,ΔTm (stabilization of melting temperature),CBP bromodomain [3],7.8 ºC
same,off-target activity in BLI screen,[4],weak off-target activity
same,clonogenic growth,SEM cells,significantly impaired
same,ΔTm values,[5],low
same,expression level of CCL2,[6],no effect
same,expression level of Selectin (CD62),[6],no effect
same,expression of IL10,[6],down-regulated
same,expression of VCAM1/CD106,[6],down-regulated
same,secreted IgG,[6],up-regulated
same,synergism,MOLM13 cells,less pronounced
same,fold selectivity,"BRD4(1); CBP over BRD4(1), from ITC KDs",37 fold
same,Kd,BRD4(1); ITC,5.6 µM
same,displacement of p300 from chromatin,p300; 8h,did not see significant displacement
same,p300 occupancy,"p300; 4 days, vs DMSO",increased p300 occupancy
same,ΔTm,BRD4(2) [7],0.6 °C
same,displacement of full-length BRD4,full-length GFP-BRD4,No displacement
same,clonogenic growth,[8],significantly reduced
same,colony number in MC,[9],did not affect
same,interaction in selectivity panel,α1A,weak interaction
same,Kd,CBP bromodomain [10],0.151 ± 0.006 µM
same,Kd,CBP,0.142 µM
same,IC50,isolated CBP bromodomain,0.6 ± 0.05 µM
same,time of disease development in recipient mice,MLL-AF9+ AML cells [11],significantly later
same,fold selectivity,"BRD4(2) [12]; CBP over BRD4(2), from ITC KDs",132 fold
same,Kd,BRD4(2) [12]; ITC,20 µM
same,Kd,p300 bromodomain,0.167 ± 0.008 µM
same,effect on recruitment of full-length CBP to chromatin,full-length CBP [13],no significant effect
same,clonogenic growth,[14],significantly reduced
same,synergy (Chou-Talalay),[15]; combination with JQ1,strong synergy
same,synergy (Chou-Talalay),"[15]; combination with doxorubicin, except MOLM13",strong synergy
same,estimated stem cell frequency,[16],significant decrease and 1/13
same,interaction in selectivity panel,5HT1,weak interaction
same,number of colonies and cells in MC,[17],dose dependent reduction
same,cytotoxicity,[18],without significant cytotoxicity
same,IC50,CBP bromodomain [19],0.17 µM
same,AUC,pharmacokinetic study; IP 3 mg/kg,384 ng/h/mL
same,half-life,pharmacokinetic study; IP 3 mg/kg,36 ± 6 min
same,mean Cmax,pharmacokinetic study; IP 3 mg/kg,590 ng/mL
same,bioavailability F%,"pharmacokinetic study; IP vs IV, (AUCt/Dip)/(AUC∞/Div)",114 ± 63%
same,blood clearance,pharmacokinetic study; IV 1.2 mg/kg,high
same,volume distribution,pharmacokinetic study; IV 1.2 mg/kg,moderate
same,Cmax,"pharmacokinetic study; read-out: mean Cmax, IP 3 mg/kg, n=3",1260 ± 740 nM
same,apoptosis,KASUMI-1 cells [20],signs of apoptosis
same,c-Kit/CD117 expression,MLL-AF9+ AML cells [21],slightly decreased
same,granulocyte marker Gr-1 expression,MLL-AF9+ AML cells [21],slightly decreased
same,clonogenic growth,MOLM13,significantly impaired
same,clonogenic growth,KASUMI-1,significantly impaired
same,FRAP recovery times,full-length CBP [22],did not lead to decreased recovery times
same,cell survival,[23],did not affect cell survival
"Cc1sc2c(c1C)C(c1ccc(Cl)cc1)=N[C@@H](CC(=O)OC(C)(C)C)c1nnc(C)n1-2 [JQ1, reference compound]",expression of IL10,[6],down-regulated
same,expression of VCAM1/CD106,[6],down-regulated
same,secreted IgG,[6],strongly down-regulated
same,activity alone in WST1 assay,[15],low nM activity
"COc1cccc2c1C(=O)c1c(O)c3c(c(O)c1C2=O)C[C@@](O)(C(=O)CO)C[C@@H]3O[C@H]1C[C@H](N)[C@H](O)[C@H](C)O1 [doxorubicin, reference compound]",activity alone in WST1 assay,[15],low nM activity
CBP bromodomain (domain or fragment),Kd,H3K56ac peptide,13.8 µM
